{"data": "Published values of several laboratories", "note": "Compare with care: the assays were run in different laboratories."}
{"SMILES": "N#Cc1cc(-c2nc3ccccc3s2)c(=O)n(NS(=O)(=O)c2ccccc2)c1N", "organism": "Human mastadenovirus B", "test": "plaque formation", "test system": "HEp-2", "measurement": "IC50", "value": "110 µg/mL"}
{"SMILES": "N=C(NCCCCCCNC(=N)NC(=N)Nc1ccc(Cl)cc1)NC(=N)Nc1ccc(Cl)cc1", "organism": "Acanthamoeba castellanii", "test": "parasite growth, resazurin", "conditions": "96 h", "measurement": "IC50", "value": "5.97 µM"}
{"SMILES": "CCc1nc(N)nc(N)c1-c1ccc(Cl)cc1", "organism": "Toxoplasma gondii", "test": "parasite growth", "test system": "human Fibroblast", "conditions": "intracellular", "measurement": "IC50", "value": "16.1 µM"}
{"SMILES": "CC(C)(C)C1=CC(=NNC(=O)C2CCCCC2)C=C(C(C)(C)C)C1=O", "organism": "Toxoplasma gondii", "test": "parasite growth, fluorescence", "conditions": "5 days, intracellular", "measurement": "IC50", "value": "> 100 µM"}
{"SMILES": "O=C1C(O)=C([C@H]2CC[C@H](c3ccc(Cl)cc3)CC2)C(=O)c2ccccc21", "organism": "Toxoplasma gondii", "test": "parasite growth", "conditions": "72 h, intracellular", "measurement": "EC50", "value": "0.0106 µM"}
{"SMILES": "CCc1cc(Nc2cc(=O)n(CCCCO)c(=O)[nH]2)ccc1C", "organism": "Lacticaseibacillus casei", "test": "microbial growth, agar dilution", "conditions": "48 h", "measurement": "MIC", "value": "32 µg/mL"}
{"SMILES": "OC[C@H]1O[C@@H](n2ccc3c(O)ncnc32)[C@H](O)[C@@H]1O", "organism": "Toxoplasma gondii", "test": "parasite growth", "test system": "human Fibroblast", "conditions": "intracellular", "measurement": "IC50", "value": "36.1 µM"}
{"SMILES": "C[C@@H](c1ncncc1F)[C@](O)(Cn1cncn1)c1ccc(F)cc1F", "organism": "Acanthamoeba castellanii", "test": "parasite growth, resazurin", "conditions": "7 days", "measurement": "IC50", "value": "21.6 µM"}
{"SMILES": "COc1cc2[nH]c3cc(Oc4ccc(OC(F)(F)F)cc4)ccc3c(=O)c2cc1F", "organism": "Toxoplasma gondii", "test": "parasite growth", "conditions": "72 h, intracellular", "measurement": "EC50", "value": "0.00063 µM"}
{"SMILES": "Cc1ccc(C(=O)ON=C2C=C(C(C)(C)C)C(=O)C(C(C)(C)C)=C2)cc1", "organism": "Toxoplasma gondii", "test": "parasite growth, fluorescence", "conditions": "5 days, intracellular", "measurement": "IC50", "value": "13 µM"}
{"SMILES": "O=c1[nH]c(NCc2ccc(Cl)c(Cl)c2)nc2ncn(CCCCCN3CCOCC3)c12", "organism": "Lacticaseibacillus casei", "test": "microbial growth, agar dilution", "conditions": "48 h", "measurement": "MIC", "value": "16 µg/mL"}
{"SMILES": "Cc1nc2sccn2c1C(=O)N1CCN(CCn2cc(-c3ccc(C(C)(C)C)cc3)nn2)CC1", "organism": "Mycolicibacterium smegmatis", "test": "microbial growth", "conditions": "72 h", "measurement": "IC50", "value": "> 128 µM"}
